Converted amounts (≈) assume the structure as drawn. The source made the active and inactive calls. The calls are words filed in the database; no cut-off is given here.
Assays:
[1] = test system: KB; experiment: Cytotoxicity against human KB cells after 72 hrs by SRB assay; assay type: functional; conditions: read-out: ED50 (the source's name)
How it was run: (§1)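 KB (nasopharyngeal) and HCT-15 (colon) lines kept in RPMI 1640 with 10% FBS at 37 °C, 5% CO2. Log-phase cells were exposed in triplicate to 0.16-20 µg/mL of sample for 72 h. Cell density was read by sulforhodamine staining. ED50 (50% growth inhibition versus control) was estimated from a semilog plot of concentration against percent viable cells. Ellipticine served as positive control.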

[2] = test system: HCT-15; experiment: Cytotoxicity against human HCT-15 cells after 72 hrs by SRB assay; assay type: functional; conditions: HCT-15, 72 h, read-out: ED50 (the source's name); how it was run: as §1
[3] = test system: HCT-15; experiment: Cytotoxicity against human HCT-15 cells at 20 ug/mL after 72 hrs by SRB assay; assay type: functional, cell-based
[4] = test system: KB; experiment: Cytotoxicity against human KB cells up to 20 ug/mL after 72 hrs by SRB assay; assay type: functional, cell-based; how it was run: as §1
[5] = test system: Ostrinia nubilalis; experiment: Insecticidal activity against Ostrinia nubilalis larvae after 4 to 6 days; assay type: functional, organism-based
How it was run: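 Samples were dissolved in 95% EtOH and mixed into agar-based meridic diet at final 5, 50 and 100 ppm. European corn borer larvae were reared on it at 25 °C, about 80% RH, with a 16:8 light:dark cycle. Mortality and larval weight were recorded every 4-6 days over the growth period. ANOVA with Tukey's multiple range test.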

Row | SMILES | EC50 [1] | EC50 [2] | Activity [3] | Activity [4] | Activity [5]
1 | C=C1[C@H](O)C[C@H]2[C@@](C)(COC(C)=O)CC(=O)C[C@]2(C)[C@H]1CC/C(C)=C\CO | 11 µg/mL (≈ 29.1 µM) | 11 µg/mL (≈ 29.1 µM) | – | – | –
2 | C=C1[C@H](O)C[C@H]2[C@@](C)(COC(C)=O)C[C@H](O)C[C@]2(C)[C@H]1CC/C(C)=C\CO | 19.4 µg/mL (≈ 51 µM) | 8.7 µg/mL (≈ 22.9 µM) | – | – | –
3 | Cc1c2ccncc2c(C)c2c1[nH]c1ccccc12 [ELLIPTECINE] | 0.1 µg/mL (≈ 0.406 µM) | 0.17 µg/mL (≈ 0.69 µM) | – | – | –
4 | C=C1[C@H](O)C[C@@H]2[C@](C)(CO)C[C@@H](O)C[C@@]2(C)[C@H]1CC/C(C)=C\CO | – | – | inactive | inactive | –
5 | C=C1[C@H](O)C[C@H]2[C@@](C)(COC(C)=O)C[C@H](O)C[C@]2(C)[C@H]1CCC(C)=O | – | – | inactive | inactive | –
6 | C=C1[C@H](O)C[C@H]2[C@@](C)(COC(C)=O)C[C@H](O)C[C@]2(C)[C@H]1CC/C(C)=C\COC(C)=O | – | – | inactive | inactive | Active
7 | C=C1[C@H](O)C[C@H]2[C@@](C)(COC(C)=O)C[C@H](O)C[C@]2(C)[C@H]1CC/C(C)=C\C=O | 11 µg/mL (≈ 29.1 µM) | 11 µg/mL (≈ 29.1 µM) | – | – | –
8 | C=C1[C@H](OC(C)=O)C[C@H]2[C@@](C)(COC(C)=O)C[C@H](O)C[C@]2(C)[C@H]1CC/C(C)=C\COC(C)=O | – | – | inactive | inactive | –
